Experimental data reported in ChEMBL document CHEMBL1124214, “Synthesis, binding studies, and structure-activity relationships of 1-aryl-and 2-aryl[1]benzopyranopyrazol-4-ones, central benzodiazepine receptor ligands” (J Med Chem, 1988).

These molecules were tested against GABA-A receptor; anion channel (assay: Inhibition of [3H]flunitrazepam binding to benzodiazepine receptor in bovine brain membrane).
Type: cell membranes, Bos taurus
Method in brief: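 Bovine brain membranes (0.4-0.5 mg protein) incubated in triplicate with 0.6 nM [3H]flunitrazepam, 90 min at 0 °C, 50 mM Tris-HCl; compounds in EtOH unless noted. Rapid GF/B filtration, buffer wash, scintillation counting; nonspecific binding with 10 μM diazepam. IC50 from log-probit plots, mean ± SEM of seven determinations.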

Structure (SMILES)	IC50
COc1ccc(-n2nc(C)c3c(=O)oc4ccccc4c32)cc1	0.7 µM
CNC1=Nc2ccc(Cl)cc2C(c2ccccc2)=[N+]([O-])C1 [CHLORDIAZEPOXIDE]	0.79 µM
Cc1nn(-c2ccc([N+](=O)[O-])cc2)c2c1c(=O)oc1ccccc12	1 µM
Cc1nn(-c2cccc(Cl)c2)c2c1c(=O)oc1ccccc12	0.09 µM
Cc1cc(C)cc(-n2nc(C)c3c(=O)oc4ccccc4c32)c1	0.065 µM
COc1cccc(-n2nc(C)c3c(=O)oc4ccccc4c32)c1	0.75 µM
Cc1c2c(=O)oc3ccccc3c2nn1-c1ccccc1	3.1 µM
Cc1nn(-c2ccc(N)cc2)c2c1c(=O)oc1ccccc12	1.3 µM
CN1C(=O)CN=C(c2ccccc2)c2cc(Cl)ccc21 [DIAZEPAM]	0.025 µM
Cc1ccc(-n2nc(C)c3c(=O)oc4ccccc4c32)cc1	2 µM
Cc1c2c(=O)oc3ccccc3c2nn1-c1cccc(Br)c1	25 µM
Cc1nn(-c2ccccc2N)c2c1c(=O)oc1ccccc12	0.63 µM
COc1ccccc1-n1nc(C)c2c(=O)oc3ccccc3c21	8 µM
COc1cccc(-n2nc3c(c2C)c(=O)oc2ccccc23)c1	5 µM
Cc1nn(-c2cccc(N)c2)c2c1c(=O)oc1ccccc12	3.4 µM
Cc1nn(-c2ccc(Cl)cc2)c2c1c(=O)oc1ccccc12	0.75 µM
O=c1oc2ccccc2c2c1c(-c1ccccc1)nn2-c1ccccc1	16 µM
Cc1cccc(-n2nc(C)c3c(=O)oc4ccccc4c32)c1	0.28 µM
Cc1nn(-c2cccc([N+](=O)[O-])c2)c2c1c(=O)oc1ccccc12	0.32 µM
Cc1nn(-c2ccccc2[N+](=O)[O-])c2c1c(=O)oc1ccccc12	43 µM
Cc1nn(-c2cccc(Br)c2)c2c1c(=O)oc1ccccc12	0.1 µM
Cc1cccc(-n2nc3c(c2C)c(=O)oc2ccccc23)c1	3 µM
Cc1ccccc1-n1nc(C)c2c(=O)oc3ccccc3c21	30 µM
Cc1nn(-c2ccccc2Cl)c2c1c(=O)oc1ccccc12	16 µM
Cc1nn(-c2ccccc2)c2c1c(=O)oc1ccccc12	0.3 µM

Species: Bos taurus
Test: Percentage inhibition of [3H]flunitrazepam binding to benzodiazepine receptor of bovine brain membrane at 34 uM
Method in brief: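 Specific [3H]flunitrazepam binding (0.6 nM) to bovine brain membranes, 90 min at 0 °C in 50 mM Tris-HCl, triplicate incubations; test compound at 34 μM, EtOH vehicle unless noted. Filtration through GF/B, scintillation counting; 10 μM diazepam defines nonspecific binding. Percent inhibition as mean ± SEM of five determinations.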

Structure (SMILES)	inhibition
O=c1oc2ccccc2c2c1c(-c1ccccc1)nn2-c1ccccc1	34%
Cc1nn(-c2ccccc2Cl)c2c1c(=O)oc1ccccc12	34%
